# Experiments:
# Candida albicans = assay: Antifungal activity against Candida albicans 7535 after 24 hrs by microtiter ELISA; assay type: functional; settings: Candida albicans, 7535, 24 h
# Outline: (§1)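 Two-fold serial broth dilution in Mueller-Hinton broth, final 64-0.25 µg/mL; compounds in DMSO (final ≤0.05%). Mid-log cultures diluted 1000-fold, inoculum 10^5 CFU/mL; oxacillin and norfloxacin as positive controls. After 24 h at 37 °C, growth read at 650 nm on a microtiter ELISA reader; MIC = lowest level giving complete growth inhibition. Run three times.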
# Escherichia coli = assay: Antibacterial activity against Escherichia coli KCTC 1924 after 24 hrs by microtiter ELISA; assay type: functional; settings: KCTC 1924, 24 h; outline: as §1
# Staphylococcus aureus [1] = assay: Antibacterial activity against methicillin-resistant Staphylococcus aureus CCARM 3506 after 24 hrs by microtiter ELISA; assay type: functional; settings: CCARM 3506, 24 h
# Outline: (§2)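 Broth microdilution MIC. Bacteria grown to mid-log phase in Mueller-Hinton broth, diluted 1000-fold, and inoculated at 10^5 CFU/mL. Compounds in DMSO (final ≤0.05%) were given as two-fold serial dilutions, final 64-0.25 µg/mL. Plates were incubated 24 h at 37 °C and growth read at 650 nm. MIC is the lowest concentration giving complete growth inhibition. Three independent experiments; oxacillin and norfloxacin served as positive controls.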
# Staphylococcus aureus [2] = assay: Antibacterial activity against Staphylococcus aureus RN4220 after 24 hrs by microtiter ELISA; assay type: functional; settings: RN4220, 24 h; outline: as §2
# Staphylococcus aureus [3] = assay: Antibacterial activity against quinolone-resistant Staphylococcus aureus CCARM 3519 after 24 hrs by microtiter ELISA; assay type: functional; settings: CCARM 3519, 24 h; outline: as §2
# Staphylococcus aureus [4] = assay: Antibacterial activity against methicillin-resistant Staphylococcus aureus CCARM 3167 after 24 hrs by microtiter ELISA; assay type: functional; settings: CCARM 3167, 24 h; outline: as §2
# Streptococcus mutans = assay: Antibacterial activity against Streptococcus mutans 3289 after 24 hrs by microtiter ELISA; assay type: functional; settings: Streptococcus mutans, 3289, 24 h; outline: as §1
# Staphylococcus aureus [5] = assay: Antibacterial activity against quinolone-resistant Staphylococcus aureus CCARM 3505 after 24 hrs by microtiter ELISA; assay type: functional; settings: CCARM 3505, 24 h; outline: as §2
# L02 = assay: Cytotoxicity against human L02 cells assessed as inhibition of cell growth measured after 24 hrs by MTT assay; assay type: cell-based; settings: L02, 24 h
# Outline: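 L02 normal human liver cells seeded at 1.8 × 10^4 cells/well in DMEM with 10% FBS and antimycotic. Exposed 24 h at 37 °C, 5% CO2 to 200-1.625 µM, compounds in 10% DMSO. MTT (2.5 mg/mL) added for 4 h, formazan dissolved in DMSO, OD at 570 nm. Untreated cells as negative control; IC50 = 50% growth inhibition; triplicate.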
SMILES,MIC (Candida albicans),MIC (Escherichia coli),MIC (Staphylococcus aureus [1]),MIC (Staphylococcus aureus [2]),MIC (Staphylococcus aureus [3]),MIC (Staphylococcus aureus [4]),MIC (Streptococcus mutans),MIC (Staphylococcus aureus [5]),IC50 (L02)
CN(C)C1=NC(c2cn(-c3ccccc3)nc2-c2ccc(Cl)cc2)N=C(N)N1 (stereo unspecified),8 µg/mL,8 µg/mL,8 µg/mL,8 µg/mL,16 µg/mL,16 µg/mL,32 µg/mL,16 µg/mL,–
NC1=NC(c2cn(-c3ccccc3)nc2-c2cccc(Cl)c2)N=C(N2CCOCC2)N1 (stereo unspecified),16 µg/mL,16 µg/mL,16 µg/mL,16 µg/mL,16 µg/mL,16 µg/mL,32 µg/mL,16 µg/mL,–
CN(C)C1=NC(c2cn(-c3ccc([N+](=O)[O-])cc3[N+](=O)[O-])nc2-c2ccccc2Br)N=C(N)N1 (stereo unspecified),64 µg/mL,32 µg/mL,32 µg/mL,32 µg/mL,64 µg/mL,32 µg/mL,32 µg/mL,32 µg/mL,–
NC1=NC(c2cn(-c3ccccc3)nc2-c2ccc(Br)cc2)N=C(N2CCOCC2)N1 (stereo unspecified),16 µg/mL,16 µg/mL,4 µg/mL,8 µg/mL,8 µg/mL,8 µg/mL,32 µg/mL,16 µg/mL,–
CCn1cc(C(=O)O)c(=O)c2cc(F)c(N3CCNCC3)cc21 [NORFLOXACIN],–,–,4 µg/mL,–,> 64 µg/mL,8 µg/mL,–,> 64 µg/mL,–
CCC(C)n1ncn(-c2ccc(N3CCN(c4ccc(OCC5COC(Cn6cncn6)(c6ccc(Cl)cc6Cl)O5)cc4)CC3)cc2)c1=O (stereo unspecified) [ITRACONAZOLE],0.6 µg/mL,–,–,–,–,–,–,–,–
CN(C)C1=NC(c2cn(-c3ccccc3)nc2-c2cccc(Cl)c2)N=C(N)N1 (stereo unspecified),8 µg/mL,8 µg/mL,16 µg/mL,4 µg/mL,32 µg/mL,16 µg/mL,16 µg/mL,32 µg/mL,–
Cc1ccc(-c2nn(-c3ccccc3)cc2C2N=C(N)NC(N(C)C)=N2)cc1 (stereo unspecified),32 µg/mL,32 µg/mL,32 µg/mL,32 µg/mL,64 µg/mL,16 µg/mL,64 µg/mL,64 µg/mL,–
COc1c(N2CCNC(C)C2)c(F)cc2c(=O)c(C(=O)O)cn(C3CC3)c12 (stereo unspecified) [GATIFLOXACIN],–,2 µg/mL,2 µg/mL,0.25 µg/mL,4 µg/mL,2 µg/mL,0.25 µg/mL,8 µg/mL,–
CN(C)C1=NC(c2cn(-c3ccccc3)nc2-c2ccc(Br)cc2)N=C(N)N1 (stereo unspecified),8 µg/mL,8 µg/mL,4 µg/mL,8 µg/mL,16 µg/mL,4 µg/mL,16 µg/mL,16 µg/mL,–
COc1c(N2C[C@@H]3CCCN[C@@H]3C2)c(F)cc2c(=O)c(C(=O)O)cn(C3CC3)c12 [MOXIFLOXACIN],–,–,–,0.25 µg/mL,4 µg/mL,–,0.25 µg/mL,–,–
COc1cccc(-c2nn(-c3ccc([N+](=O)[O-])cc3[N+](=O)[O-])cc2C2N=C(N)NC(N(C)C)=N2)c1 (stereo unspecified),32 µg/mL,32 µg/mL,32 µg/mL,32 µg/mL,64 µg/mL,32 µg/mL,64 µg/mL,64 µg/mL,–
CN(C)C1=NC(c2cn(-c3ccc([N+](=O)[O-])cc3[N+](=O)[O-])nc2-c2ccc(Br)cc2)N=C(N)N1 (stereo unspecified),8 µg/mL,8 µg/mL,4 µg/mL,8 µg/mL,8 µg/mL,8 µg/mL,16 µg/mL,4 µg/mL,–
Cc1ccc(-c2nn(-c3ccccc3)cc2C2N=C(N)NC(N3CCOCC3)=N2)cc1 (stereo unspecified),64 µg/mL,64 µg/mL,32 µg/mL,64 µg/mL,64 µg/mL,32 µg/mL,64 µg/mL,64 µg/mL,–
Cc1onc(-c2ccccc2)c1C(=O)N[C@@H]1C(=O)N2[C@@H]1SC(C)(C)[C@@H]2C(=O)O [OXACILLIN],–,–,> 64 µg/mL,–,1 µg/mL,> 64 µg/mL,–,1 µg/mL,–
CN(C)C1=NC(c2cn(-c3ccc([N+](=O)[O-])cc3[N+](=O)[O-])nc2-c2cccc(Cl)c2)N=C(N)N1 (stereo unspecified),8 µg/mL,8 µg/mL,4 µg/mL,4 µg/mL,16 µg/mL,4 µg/mL,8 µg/mL,4 µg/mL,–

SMILES,MIC (Candida albicans),MIC (Escherichia coli),MIC (Staphylococcus aureus [1]),MIC (Staphylococcus aureus [2]),MIC (Staphylococcus aureus [3]),MIC (Staphylococcus aureus [4]),MIC (Streptococcus mutans),MIC (Staphylococcus aureus [5]),IC50 (L02)
CN(C)C1=NC(c2cn(-c3ccc([N+](=O)[O-])cc3[N+](=O)[O-])nc2-c2ccccc2Cl)N=C(N)N1 (stereo unspecified),64 µg/mL,32 µg/mL,64 µg/mL,32 µg/mL,64 µg/mL,32 µg/mL,64 µg/mL,32 µg/mL,–
Cc1ccc(-c2nn(-c3ccc([N+](=O)[O-])cc3[N+](=O)[O-])cc2C2N=C(N)NC(N(C)C)=N2)cc1 (stereo unspecified),64 µg/mL,16 µg/mL,8 µg/mL,16 µg/mL,16 µg/mL,8 µg/mL,16 µg/mL,8 µg/mL,–
CN(C)C1=NC(c2cn(-c3ccc([N+](=O)[O-])cc3)nc2-c2ccc(Cl)cc2Cl)N=C(N)N1 (stereo unspecified),4 µg/mL,2 µg/mL,2 µg/mL,2 µg/mL,2 µg/mL,2 µg/mL,4 µg/mL,4 µg/mL,> 100 µM
OC(Cn1cncn1)(Cn1cncn1)c1ccc(F)cc1F [FLUCONAZOLE],1 µg/mL,–,–,–,–,–,–,–,–
CN(C)C1=NC(c2cn(-c3ccc([N+](=O)[O-])cc3[N+](=O)[O-])nc2-c2ccccc2F)N=C(N)N1 (stereo unspecified),32 µg/mL,32 µg/mL,32 µg/mL,64 µg/mL,64 µg/mL,64 µg/mL,64 µg/mL,64 µg/mL,–
CN(C)C1=NC(c2cn(-c3ccc([N+](=O)[O-])cc3[N+](=O)[O-])nc2-c2ccc(F)cc2)N=C(N)N1 (stereo unspecified),32 µg/mL,32 µg/mL,32 µg/mL,32 µg/mL,64 µg/mL,32 µg/mL,32 µg/mL,64 µg/mL,–
NC1=NC(c2cn(-c3ccc([N+](=O)[O-])cc3[N+](=O)[O-])nc2-c2ccc(Br)cc2)N=C(N2CCOCC2)N1 (stereo unspecified),8 µg/mL,8 µg/mL,4 µg/mL,8 µg/mL,8 µg/mL,8 µg/mL,16 µg/mL,8 µg/mL,–
CN(C)C1=NC(c2cn(-c3ccc([N+](=O)[O-])cc3[N+](=O)[O-])nc2-c2ccccc2[N+](=O)[O-])N=C(N)N1 (stereo unspecified),> 64 µg/mL,> 64 µg/mL,> 64 µg/mL,> 64 µg/mL,> 64 µg/mL,> 64 µg/mL,> 64 µg/mL,> 64 µg/mL,–
NC1=NC(c2cn(-c3ccccc3)nc2-c2ccc(Cl)cc2)N=C(N2CCOCC2)N1 (stereo unspecified),16 µg/mL,16 µg/mL,16 µg/mL,16 µg/mL,16 µg/mL,16 µg/mL,32 µg/mL,16 µg/mL,–
CN(C)C1=NC(c2cn(-c3ccccc3)nc2-c2ccccc2)N=C(N)N1 (stereo unspecified),> 64 µg/mL,64 µg/mL,32 µg/mL,32 µg/mL,64 µg/mL,32 µg/mL,> 64 µg/mL,32 µg/mL,–
NC1=NC(c2cn(-c3ccc([N+](=O)[O-])cc3[N+](=O)[O-])nc2-c2ccccc2F)N=C(N2CCOCC2)N1 (stereo unspecified),64 µg/mL,64 µg/mL,32 µg/mL,64 µg/mL,64 µg/mL,64 µg/mL,> 64 µg/mL,64 µg/mL,–
NC1=NC(c2cn(-c3ccc([N+](=O)[O-])cc3[N+](=O)[O-])nc2-c2ccc(Cl)cc2Cl)N=C(N2CCOCC2)N1 (stereo unspecified),8 µg/mL,8 µg/mL,8 µg/mL,16 µg/mL,16 µg/mL,8 µg/mL,16 µg/mL,8 µg/mL,–
NC1=NC(c2cn(-c3ccc([N+](=O)[O-])cc3[N+](=O)[O-])nc2-c2ccccc2[N+](=O)[O-])N=C(N2CCOCC2)N1 (stereo unspecified),> 64 µg/mL,> 64 µg/mL,> 64 µg/mL,> 64 µg/mL,> 64 µg/mL,> 64 µg/mL,> 64 µg/mL,> 64 µg/mL,–
NC1=NC(c2cn(-c3ccc([N+](=O)[O-])cc3[N+](=O)[O-])nc2-c2ccccc2Cl)N=C(N2CCOCC2)N1 (stereo unspecified),64 µg/mL,64 µg/mL,32 µg/mL,32 µg/mL,64 µg/mL,32 µg/mL,64 µg/mL,32 µg/mL,–
CN(C)C1=NC(c2cn(-c3ccc([N+](=O)[O-])cc3[N+](=O)[O-])nc2-c2ccccc2)N=C(N)N1 (stereo unspecified),32 µg/mL,32 µg/mL,64 µg/mL,32 µg/mL,64 µg/mL,32 µg/mL,64 µg/mL,32 µg/mL,–
